Laboratory results published in ChEMBL document CHEMBL1938334, “Quinoline tricyclic derivatives. Design, synthesis and evaluation of the antiviral activity of three new classes of RNA-dependent RNA polymerase inhibitors” (Bioorg Med Chem, 2011).

What was measured:
[1] = test system: Yellow fever virus; experiment: Antiviral activity against Yellow fever virus 17D Stamaril Pasteur J07B01 infected in hamster BHK21 cells assessed as inhibition of virus-induced cytopathogenicity after 3 to 4 days by MTT assay; format: functional, cell-based; conditions: Stamaril Pasteur J07B01, BHK-21
In short: (§1)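 Host cells were seeded in 96-well plates at 3×10^4 cells/well (MDBK) or 5×10^4 cells/well (BHK-21) and grown to confluent monolayers overnight. They were infected at m.o.i. 0.01 in maintenance MEM with 0.5% inactivated FBS. Serial compound dilutions were added after 1 h. Viability was read by MTT after 3–4 days at 37 °C. EC50 was taken by linear regression against untreated controls. Mean of three determinations.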

[2] = Cytotoxicity against human MT4 cells after 96 hrs by MTT assay; format: cell-based
In short: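 Exponentially growing MT-4 cells seeded at 1×10^5 cells/mL in RPMI-1640 with 10% FBS, penicillin and streptomycin. Incubated with serial compound dilutions at 37 °C, 5% CO2 for 96 h; viability by MTT. CC50 by linear regression relative to untreated controls; mean of three independent determinations.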

[3] = test system: Human immunodeficiency virus 1; experiment: Antiviral activity against HIV1 3B infected in human MT4 cells assessed as inhibition of virus-induced cytopathogenicity after 4 days by MTT assay; format: functional, organism-based; conditions: Human immunodeficiency virus 1, 3B, MT4, 96 h
In short: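 MT-4 cells (1×10^4 per well) were infected with HIV-1 IIIB at 100 CCID50, m.o.i. 0.01, together with serial compound dilutions. Viability was read by MTT after 4 days at 37 °C. EC50 was taken by linear regression versus untreated controls. Mean of three determinations.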

[4] = Antiviral activity against Bovine viral diarrhea virus 1-NADL infected in MDBK cells assessed as inhibition of virus-induced cytopathogenicity after 3 to 4 days by MTT assay; format: functional, cell-based; conditions: Bovine viral diarrhea virus isolates and strains; in short: as §1
[5] = Cytotoxicity against human CRL7065 cells after 96 hrs by MTT assay; format: cell-based, CRL-7065
In short: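 Foreskin fibroblasts seeded at 1×10^5 cells/mL in specific medium with 10% FCS and antibiotics; serial compound dilutions, 37 °C, 5% CO2, 96 h, under conditions allowing untreated controls at least three rounds of multiplication. MTT read-out; concentration reducing proliferation by 50% by linear regression versus untreated controls; three independent determinations.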

[6] = test system: MCF7; experiment: Cytotoxicity against human MCF7 cells after 96 hrs by MTT assay; format: functional; conditions: MCF7, 96 h
In short: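 Cells were seeded at 1×10^5 cells/mL: leukaemia/lymphoma lines in RPMI-1640, solid tumour and fibroblast lines in specific media, all with 10% FCS. Serial compound dilutions were applied for 96 h at 37 °C, 5% CO2, under conditions allowing controls at least three rounds of multiplication. Viability was read by MTT. CC50 by linear regression. Mean of three determinations.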

[7] = test system: Reovirus sp.; experiment: Antiviral activity against Reovirus type-1 3651 infected in hamster BHK21 cells assessed as inhibition of virus-induced cytopathogenicity after 3 to 4 days by MTT assay; format: functional, organism-based; conditions: Reovirus sp., 3651, BHK-21; in short: as §1

Question: Which results are given for `O=[N+]([O-])c1ccc(-c2nc3cc4cccnc4c(Cl)c3[nH]2)cc1`?
Answer: EC50 [1]: > 100 µM; CC50 at 96 h [2]: > 100 µM; EC50 [3]: > 100 µM; EC50 [4]: 1.2 µM; CC50 at 96 h [5]: > 100 µM; CC50 [6]: > 100 µM; EC50 [7]: > 100 µM
